The record followed here is ChEMBL document CHEMBL4811225 (J Med Chem, 2021).

Assay [1] addresses Neuronal acetylcholine receptor; alpha4/beta2 (Homo sapiens, UniProt P17787+P43681). The assay can be described thus: Inhibition of human alpha4beta2 nAChR expressed in Xenopus laevis oocytes assessed as inhibition of acetylcholine-induced current response at 10 uM by two-electrode voltage-clamp method relative to control. The settings on record: Oocyte. Format: cell-based. The method in brief: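 Oocytes (stage IV–V) injected with equal-ratio cRNAs of cloned subunits; TEVC 1–5 days post-injection. ACh 100 μM for β2-containing and α9α10 subtypes, 1 s pulses every 60 s. Peptide 10 μM in 5 min static bath; response normalized to ACh response after 5 min control-saline bath; mean ± SD, n = 4.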
(In two-electrode clamp one electrode senses voltage and the other passes current.)

The species entered for assay [2] is Rattus norvegicus. The assay can be described thus: Selectivity ratio of IC50 for rat alpha7 nAChR to IC50 for rat alpha6/alpha3beta4 nAChR. The method in brief:
(§1)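 Ratio of each subtype's IC50, from TEVC inhibition of ACh-evoked currents in X. laevis oocytes, to the IC50 at the same species' α6/α3β4 nAChR; IC50 values with 95% CI, n = number of oocytes.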

For assay [3], the species on record is Rattus norvegicus. As to the kind of experiment: Selectivity ratio of IC50 for rat alpha9alpha10 nAChR to IC50 for rat alpha6/alpha3beta4 nAChR. The method in brief:
as §1

Assay [4] deals with Neuronal acetylcholine receptor; alpha3/beta2 (Homo sapiens, UniProt P17787+P32297). The assay can be described thus: Inhibition of human alpha3beta2 nAChR expressed in Xenopus laevis oocytes assessed as inhibition of acetylcholine-induced current response by two-electrode voltage-clamp method. The format is cell-based, Oocyte. The method in brief: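 Two-electrode voltage clamp of stage IV–V oocytes 1–5 days after equal-ratio cRNA injection; ACh 100 μM (β2-containing subtypes, α9α10), 1 s every 60 s in frog saline. Peptide perfused up to 1 μM, responses normalized to mean of three control responses; above 1 μM, 5 min static bath. IC50 with 95% CI; n = oocytes.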

The species entered for assay [5] is Homo sapiens. The assay can be described thus: Selectivity ratio of IC50 for human alpha3beta2 nAChR to IC50 for human alpha6/alpha3beta4 nAChR. The method in brief:
as §1

For assay [6], the species on record is Rattus norvegicus. As to the kind of experiment: Selectivity ratio of IC50 for rat alpha6/alpha3beta2beta3 nAChR to IC50 for rat alpha6/alpha3beta4 nAChR. The method in brief:
as §1

The target of assay [7] is Nicotinic acetylcholine receptor alpha6/alpha3/beta4 (Rattus norvegicus) (UniProt P04757+P12392+P43143). The settings on record: Oocyte.
Assay [8] is filed under the species Homo sapiens. The assay can be described thus: Selectivity ratio of IC50 for human alpha9alpha10 nAChR to IC50 for human alpha6/alpha3beta4 nAChR. The method in brief: as §1
In assay [9] the target is Neuronal acetylcholine receptor subunit alpha-7 (Rattus norvegicus, UniProt Q05941). The format is cell-based, Oocyte.
Assay [10] concerns the target Neuronal acetylcholine receptor; alpha4/beta4 (Rattus norvegicus, UniProt P09483+P12392). The format is cell-based, Oocyte.
For assay [11], the species on record is Homo sapiens. The assay can be described thus: Selectivity ratio of IC50 for human alpha4beta2 nAChR to IC50 for human alpha6/alpha3beta4 nAChR. The method in brief:
as §1

The species named for assay [12] is Rattus norvegicus. The assay can be described thus: Selectivity ratio of IC50 for rat alpha4beta4 nAChR to IC50 for rat alpha6/alpha3beta4 nAChR. The method in brief: as §1

Where a SMILES comes first, the peptide text is derived from it. Bridges are numbered along the chain shown (N, C = ends).

Neuronal acetylcholine receptor; alpha4/beta4, sequence (P09483 whole entry): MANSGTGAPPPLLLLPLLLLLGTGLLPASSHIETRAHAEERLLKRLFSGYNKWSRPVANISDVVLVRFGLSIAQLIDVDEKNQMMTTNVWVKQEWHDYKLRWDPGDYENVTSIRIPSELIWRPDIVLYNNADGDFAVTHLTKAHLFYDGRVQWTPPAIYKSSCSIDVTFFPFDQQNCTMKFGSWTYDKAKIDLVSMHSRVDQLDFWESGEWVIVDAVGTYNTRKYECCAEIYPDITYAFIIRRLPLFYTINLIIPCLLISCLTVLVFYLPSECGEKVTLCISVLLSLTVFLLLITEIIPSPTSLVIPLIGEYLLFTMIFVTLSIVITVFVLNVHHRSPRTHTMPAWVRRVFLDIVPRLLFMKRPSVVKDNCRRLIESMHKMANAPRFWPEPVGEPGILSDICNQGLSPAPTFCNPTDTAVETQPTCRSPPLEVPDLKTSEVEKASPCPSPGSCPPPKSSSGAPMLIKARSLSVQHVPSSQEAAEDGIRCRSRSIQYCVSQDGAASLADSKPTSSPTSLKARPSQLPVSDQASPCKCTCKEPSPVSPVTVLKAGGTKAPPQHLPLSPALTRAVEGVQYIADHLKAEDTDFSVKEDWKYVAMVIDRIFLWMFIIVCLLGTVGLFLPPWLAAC
Neuronal acetylcholine receptor; alpha4/beta4, sequence (P12392 whole entry): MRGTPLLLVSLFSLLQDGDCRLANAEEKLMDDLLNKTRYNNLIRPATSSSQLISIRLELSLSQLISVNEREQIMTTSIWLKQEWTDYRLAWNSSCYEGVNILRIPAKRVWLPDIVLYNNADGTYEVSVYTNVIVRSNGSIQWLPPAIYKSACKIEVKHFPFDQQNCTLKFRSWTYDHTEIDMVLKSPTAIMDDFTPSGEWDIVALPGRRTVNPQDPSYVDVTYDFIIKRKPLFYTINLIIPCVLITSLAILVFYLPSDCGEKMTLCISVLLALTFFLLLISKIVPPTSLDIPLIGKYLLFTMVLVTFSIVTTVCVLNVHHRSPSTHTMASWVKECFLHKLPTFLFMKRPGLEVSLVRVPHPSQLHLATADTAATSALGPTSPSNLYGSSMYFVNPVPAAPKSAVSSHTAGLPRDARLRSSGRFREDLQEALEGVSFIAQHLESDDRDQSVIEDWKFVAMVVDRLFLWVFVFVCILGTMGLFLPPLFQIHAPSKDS
Neuronal acetylcholine receptor; alpha3/beta2, sequence (P17787 whole entry, the tested form may be a part): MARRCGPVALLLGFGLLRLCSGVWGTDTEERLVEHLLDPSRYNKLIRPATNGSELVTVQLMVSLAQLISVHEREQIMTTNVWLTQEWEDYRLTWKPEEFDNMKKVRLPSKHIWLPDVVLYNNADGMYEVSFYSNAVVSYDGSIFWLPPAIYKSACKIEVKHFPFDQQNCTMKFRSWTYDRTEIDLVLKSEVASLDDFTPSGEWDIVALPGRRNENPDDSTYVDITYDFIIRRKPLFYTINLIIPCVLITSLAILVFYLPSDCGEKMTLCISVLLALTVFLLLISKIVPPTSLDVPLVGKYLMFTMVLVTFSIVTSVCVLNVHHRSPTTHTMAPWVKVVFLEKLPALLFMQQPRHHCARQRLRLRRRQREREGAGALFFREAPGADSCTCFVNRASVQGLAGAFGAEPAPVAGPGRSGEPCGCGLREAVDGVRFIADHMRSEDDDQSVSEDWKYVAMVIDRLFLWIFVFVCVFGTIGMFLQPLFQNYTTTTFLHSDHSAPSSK
Neuronal acetylcholine receptor; alpha3/beta2, sequence (P32297 whole entry, the tested form may be a part): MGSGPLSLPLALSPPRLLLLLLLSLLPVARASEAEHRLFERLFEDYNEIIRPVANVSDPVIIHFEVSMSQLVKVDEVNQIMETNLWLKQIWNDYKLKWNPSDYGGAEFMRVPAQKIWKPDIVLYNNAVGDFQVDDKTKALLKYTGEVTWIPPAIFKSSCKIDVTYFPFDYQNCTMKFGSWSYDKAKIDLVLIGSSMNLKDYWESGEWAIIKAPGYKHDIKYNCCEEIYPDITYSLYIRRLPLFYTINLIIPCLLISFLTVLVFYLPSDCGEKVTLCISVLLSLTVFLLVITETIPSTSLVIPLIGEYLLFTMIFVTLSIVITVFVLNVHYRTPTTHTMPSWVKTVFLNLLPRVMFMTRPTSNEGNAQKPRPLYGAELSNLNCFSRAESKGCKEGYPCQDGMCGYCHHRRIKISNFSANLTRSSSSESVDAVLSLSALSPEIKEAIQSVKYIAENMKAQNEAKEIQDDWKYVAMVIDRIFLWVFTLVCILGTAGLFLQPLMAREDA
Neuronal acetylcholine receptor subunit alpha-7, sequence (Q05941 whole entry): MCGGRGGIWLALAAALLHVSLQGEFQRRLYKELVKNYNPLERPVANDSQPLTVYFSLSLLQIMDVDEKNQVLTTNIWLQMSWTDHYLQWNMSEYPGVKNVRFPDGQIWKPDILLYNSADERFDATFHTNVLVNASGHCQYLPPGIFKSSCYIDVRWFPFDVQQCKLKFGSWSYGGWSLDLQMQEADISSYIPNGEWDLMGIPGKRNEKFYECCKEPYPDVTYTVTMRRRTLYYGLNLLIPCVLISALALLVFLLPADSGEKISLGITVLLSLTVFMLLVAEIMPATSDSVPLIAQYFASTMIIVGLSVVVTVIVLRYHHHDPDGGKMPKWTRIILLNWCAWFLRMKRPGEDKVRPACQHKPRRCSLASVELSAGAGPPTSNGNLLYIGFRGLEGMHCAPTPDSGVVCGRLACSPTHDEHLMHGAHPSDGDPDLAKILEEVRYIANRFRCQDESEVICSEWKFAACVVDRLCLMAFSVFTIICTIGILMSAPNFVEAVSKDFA

The inhibition is the percentage by which the read-out fell short of the control. By IC50 is commonly meant the concentration needed to halve the response being measured. `CC[C@H](C)[C@@H]1NC(=O)[C@H](CCC(=O)O)NC(=O)[C@@H]2CCCN2C(=O)[C@H](Cc2cnc[nH]2)NC(=O)[C@H](CC(N)=O)NC(=O)[C@H](C(C)C)NC(=O)[C@H](CC(N)=O)NC(=O)[C@@H]2CSSC[C@H](NC(=O)CN)C(=O)N[C@@H](CSSC[C@@H](C(N)=O)NC1=O)C(=O)N[C@@H](CO)C(=O)N[C@@H](Cc1cnc[nH]1)C(=O)N1CCC[C@H]1C(=O)N[C@@H](C(C)C)C(=O)N2` (H-GCCSHPVCNVNHPEIC-NH2; disulfide 2-8, 3-16): in [1], the inhibition turned out to be 91%. In addition, the Ratio IC50 in the assay listed under Rattus norvegicus [2] was over 20000; in the assay listed under Rattus norvegicus [3], over 20000; in the assay listed under Homo sapiens [5] it was over 50000; in the assay filed under Rattus norvegicus [6], 227; in the assay filed under Homo sapiens [8], over 50000; in the assay listed under Homo sapiens [11] it was over 10000. Moreover, the Ratio IC50 in the assay listed under Rattus norvegicus [12] is over 20000. Also, the half-maximal inhibitory concentration (IC50) in [4], in assay [9] and in [10] was over 10 µM in each case. This compound yielded a deltalogIC50 in assay [7] of -2.4.
